Data set [1] concerns the target Melanin-concentrating hormone receptor 1 (Homo sapiens, UniProt Q99705). The data set can be described thus: Displacement of 125I-MCH from MCH-R1 expressed in IMR-32 cells. Type of data set: cell-based.
The target in data set [2] is Melanin-concentrating hormone receptor (Homo sapiens, UniProt Q969V1+Q99705). The data set is described as follows: Inhibition of MCH-mediated calcium release in IMR-32 cells. Type of data set: functional, cell-based.
Data set [3] concerns the target Beta-2 adrenergic receptor (Homo sapiens) (UniProt P07550). The data set can be described thus: Inhibition of adrenergic beta 2 receptor at 10uM.
Data set [4] has as its target Muscarinic acetylcholine receptor M2 (Homo sapiens) (UniProt P08172). The data set is described as follows: Inhibition of human muscarinic M2 receptor at 10uM.
Data set [5] concerns the target 5-hydroxytryptamine receptor 1A (Homo sapiens) (UniProt P08908). The data set can be described thus: Inhibition of human serotonin 5HT1A receptor at 10uM.
Data set [6] concerns the target Muscarinic acetylcholine receptor M1 (Homo sapiens) (UniProt P11229). The data set can be described thus: Inhibition of human muscarinic M1 receptor at 10uM.
Data set [7] deals with D(1A) dopamine receptor (Homo sapiens) (UniProt P21728). The data set is described as follows: Inhibition of human dopamine D1 receptor at 10uM.
Data set [8] addresses Sodium-dependent noradrenaline transporter (Homo sapiens) (UniProt P23975). The data set is described as follows: Inhibition of human norepinephrine transporter receptor at 10uM.
Data set [9] addresses Histamine H2 receptor (Homo sapiens) (UniProt P25021). The data set is described as follows: Inhibition of histamine H2 receptor at 10uM.
The target of data set [10] is 5-hydroxytryptamine receptor 1B (Homo sapiens) (UniProt P28222). The data set is described as follows: Inhibition of serotonin 5HT1B receptor at 10uM.
5-hydroxytryptamine receptor 1B (Homo sapiens), sequence (P28222 whole entry): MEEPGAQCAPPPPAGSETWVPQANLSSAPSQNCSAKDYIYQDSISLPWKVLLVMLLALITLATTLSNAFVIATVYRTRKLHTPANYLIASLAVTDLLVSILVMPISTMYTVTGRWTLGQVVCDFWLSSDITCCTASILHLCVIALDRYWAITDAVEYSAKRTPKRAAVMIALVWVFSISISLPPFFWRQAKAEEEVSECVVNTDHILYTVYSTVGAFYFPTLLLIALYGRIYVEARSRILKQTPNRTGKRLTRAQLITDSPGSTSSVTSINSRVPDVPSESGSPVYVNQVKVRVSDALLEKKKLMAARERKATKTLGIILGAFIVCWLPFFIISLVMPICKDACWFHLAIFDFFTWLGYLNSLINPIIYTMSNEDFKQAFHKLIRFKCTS
Data set [11] has as its target 5-hydroxytryptamine receptor 2A (Homo sapiens) (UniProt P28223). The data set can be described thus: Inhibition of human serotonin 5HT2A receptor at 10uM.
For data set [12], the target named is Adenosine receptor A1 (Homo sapiens) (UniProt P30542). The data set is described as follows: Inhibition of human adenosine A1 receptor at 10uM.
Adenosine receptor A1 (Homo sapiens), sequence (P30542 whole entry): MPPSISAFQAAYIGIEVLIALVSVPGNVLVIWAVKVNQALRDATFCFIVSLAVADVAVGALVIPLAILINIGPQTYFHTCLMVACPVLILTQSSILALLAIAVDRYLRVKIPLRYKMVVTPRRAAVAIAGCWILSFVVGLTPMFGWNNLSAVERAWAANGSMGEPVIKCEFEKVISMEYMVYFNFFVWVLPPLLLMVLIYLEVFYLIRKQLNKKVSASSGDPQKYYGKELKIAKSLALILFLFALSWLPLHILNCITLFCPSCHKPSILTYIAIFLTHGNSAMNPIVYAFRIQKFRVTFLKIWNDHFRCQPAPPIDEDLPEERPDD
The target of data set [13] is Histamine H1 receptor (Homo sapiens) (UniProt P35367). The data set can be described thus: Inhibition of histamine H1 receptor at 10uM.
Histamine H1 receptor (Homo sapiens), sequence (P35367 whole entry): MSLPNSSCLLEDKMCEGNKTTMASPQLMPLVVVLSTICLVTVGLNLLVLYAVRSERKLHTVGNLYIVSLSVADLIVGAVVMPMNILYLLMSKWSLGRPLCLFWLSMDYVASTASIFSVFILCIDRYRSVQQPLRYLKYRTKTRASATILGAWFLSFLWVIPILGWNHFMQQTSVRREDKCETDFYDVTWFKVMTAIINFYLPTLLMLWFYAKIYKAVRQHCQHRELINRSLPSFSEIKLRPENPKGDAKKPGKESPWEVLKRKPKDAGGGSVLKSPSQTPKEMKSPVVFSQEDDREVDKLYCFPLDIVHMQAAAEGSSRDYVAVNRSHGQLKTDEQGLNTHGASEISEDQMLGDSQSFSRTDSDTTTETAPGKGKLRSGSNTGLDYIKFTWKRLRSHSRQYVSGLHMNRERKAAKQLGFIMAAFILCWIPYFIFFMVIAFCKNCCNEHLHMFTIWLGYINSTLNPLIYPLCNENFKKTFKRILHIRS
In data set [14] the target is Kappa-type opioid receptor (Homo sapiens) (UniProt P41145). The data set is described as follows: Inhibition of human kappa opioid receptor at 10uM.
Data set [15] has as its target Sodium-dependent dopamine transporter (Homo sapiens) (UniProt Q01959). The data set can be described thus: Inhibition of human dopamine transporter at 10uM.
The target of data set [16] is Sigma non-opioid intracellular receptor 1 (Homo sapiens) (UniProt Q99720). The data set can be described thus: Inhibition of sigma receptor at 10uM.
The target in data set [17] is Adrenergic receptor alpha-1 (Homo sapiens) (UniProt P35348+P25100+P35368). The data set is described as follows: Inhibition of adrenergic alpha 1 receptor at 10uM. The format is protein assay.
Data set [18] in a line: Inhibition of calcium-activated potassium (SK) channel at 10uM.
Data set [19] can be described thus: Inhibition of sodium channel at 10uM.
The next data set deals with L-type calcium channel (Homo sapiens, UniProt O60840+Q01668+Q13698+Q13936). The data set can be described thus: Inhibition of L-type calcium channel at 10uM. Type of data set: protein assay.
The target in data set [20] is Adrenergic receptor alpha-2 (Homo sapiens) (UniProt P08913+P18825+P18089). The data set is described as follows: Inhibition of adrenergic alpha 2 receptor at 10uM. The format is protein assay.
The next data set has as its target Cytochrome P450 3A4 (Homo sapiens, UniProt P08684). The data set is described as follows: Inhibition of CYP3A4. The format is ADME. An outline of the steps: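 Human hepatic microsomes; CYP3A4 activity followed as oxidation of [3H]-terfenadine. IC50 taken as the compound concentration giving competitive inhibition of this oxidation.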
Data set [21] addresses Voltage-gated inwardly rectifying potassium channel KCNH2 (Homo sapiens, UniProt Q12809).
In the next data set the target is hERG versus MCH receptor (Homo sapiens, UniProt Q12809+Q969V1). The data set can be described thus: in vitro.

Melanin-concentrating hormone receptor 1, sequence (Q99705 whole entry): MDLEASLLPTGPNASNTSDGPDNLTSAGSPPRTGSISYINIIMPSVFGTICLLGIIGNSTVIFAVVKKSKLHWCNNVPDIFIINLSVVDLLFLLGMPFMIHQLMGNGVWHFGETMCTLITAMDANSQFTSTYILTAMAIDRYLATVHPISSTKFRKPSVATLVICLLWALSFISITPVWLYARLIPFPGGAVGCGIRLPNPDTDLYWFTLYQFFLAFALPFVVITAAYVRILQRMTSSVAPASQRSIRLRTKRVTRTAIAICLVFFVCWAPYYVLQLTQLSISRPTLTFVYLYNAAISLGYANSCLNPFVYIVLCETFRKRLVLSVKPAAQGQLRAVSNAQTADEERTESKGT
Sodium-dependent noradrenaline transporter (Homo sapiens), sequence (P23975 whole entry): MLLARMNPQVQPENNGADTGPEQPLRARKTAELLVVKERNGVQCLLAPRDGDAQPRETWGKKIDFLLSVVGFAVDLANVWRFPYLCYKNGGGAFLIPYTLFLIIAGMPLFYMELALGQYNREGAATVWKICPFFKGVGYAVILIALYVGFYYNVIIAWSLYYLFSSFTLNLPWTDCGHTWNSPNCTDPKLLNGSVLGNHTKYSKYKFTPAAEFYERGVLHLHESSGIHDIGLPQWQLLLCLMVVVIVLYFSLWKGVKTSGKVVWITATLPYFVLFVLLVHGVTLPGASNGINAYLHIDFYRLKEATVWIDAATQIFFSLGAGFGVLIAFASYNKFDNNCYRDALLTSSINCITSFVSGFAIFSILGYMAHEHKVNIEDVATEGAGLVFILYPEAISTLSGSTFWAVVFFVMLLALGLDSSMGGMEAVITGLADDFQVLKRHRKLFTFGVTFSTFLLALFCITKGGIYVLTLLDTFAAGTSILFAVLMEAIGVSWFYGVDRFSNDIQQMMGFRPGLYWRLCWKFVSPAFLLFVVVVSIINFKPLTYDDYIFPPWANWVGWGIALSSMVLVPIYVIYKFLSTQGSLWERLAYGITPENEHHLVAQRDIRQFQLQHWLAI
Beta-2 adrenergic receptor (Homo sapiens), sequence (P07550 whole entry, looked up): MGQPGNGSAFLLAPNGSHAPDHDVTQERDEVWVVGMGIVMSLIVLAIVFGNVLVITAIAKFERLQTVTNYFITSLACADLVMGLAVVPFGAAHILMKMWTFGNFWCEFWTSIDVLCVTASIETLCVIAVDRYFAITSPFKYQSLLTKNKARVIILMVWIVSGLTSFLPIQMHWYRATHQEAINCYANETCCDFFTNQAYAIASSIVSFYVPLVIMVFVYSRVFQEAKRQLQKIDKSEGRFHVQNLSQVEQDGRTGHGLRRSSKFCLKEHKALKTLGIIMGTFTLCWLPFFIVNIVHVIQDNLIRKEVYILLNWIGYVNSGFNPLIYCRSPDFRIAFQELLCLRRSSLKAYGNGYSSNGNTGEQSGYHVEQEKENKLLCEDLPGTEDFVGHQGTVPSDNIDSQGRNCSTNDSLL
5-hydroxytryptamine receptor 2A (Homo sapiens), sequence (P28223 whole entry): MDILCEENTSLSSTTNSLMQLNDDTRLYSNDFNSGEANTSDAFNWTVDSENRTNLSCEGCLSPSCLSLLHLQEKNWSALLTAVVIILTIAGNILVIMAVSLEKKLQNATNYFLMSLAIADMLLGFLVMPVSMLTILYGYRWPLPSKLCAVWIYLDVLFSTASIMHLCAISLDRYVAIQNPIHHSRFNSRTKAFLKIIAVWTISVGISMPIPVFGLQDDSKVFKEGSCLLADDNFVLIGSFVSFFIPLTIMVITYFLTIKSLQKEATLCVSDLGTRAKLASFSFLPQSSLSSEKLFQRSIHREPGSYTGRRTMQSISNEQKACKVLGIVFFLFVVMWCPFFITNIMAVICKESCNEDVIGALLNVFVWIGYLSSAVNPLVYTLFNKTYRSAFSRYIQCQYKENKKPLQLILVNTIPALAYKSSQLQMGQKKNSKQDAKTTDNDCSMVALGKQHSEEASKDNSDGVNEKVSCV
5-hydroxytryptamine receptor 1A (Homo sapiens), sequence (P08908 whole entry): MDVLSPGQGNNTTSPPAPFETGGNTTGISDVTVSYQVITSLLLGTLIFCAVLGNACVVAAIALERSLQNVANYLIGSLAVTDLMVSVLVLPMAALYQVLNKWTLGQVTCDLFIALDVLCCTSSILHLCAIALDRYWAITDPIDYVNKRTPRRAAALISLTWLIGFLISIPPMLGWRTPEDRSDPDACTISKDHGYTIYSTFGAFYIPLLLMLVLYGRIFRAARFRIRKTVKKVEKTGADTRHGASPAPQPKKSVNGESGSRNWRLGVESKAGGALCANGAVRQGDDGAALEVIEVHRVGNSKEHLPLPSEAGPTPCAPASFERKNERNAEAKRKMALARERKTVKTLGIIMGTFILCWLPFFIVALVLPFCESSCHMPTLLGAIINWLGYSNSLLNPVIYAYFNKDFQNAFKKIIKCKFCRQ
Voltage-gated inwardly rectifying potassium channel KCNH2, sequence (Q12809 whole entry): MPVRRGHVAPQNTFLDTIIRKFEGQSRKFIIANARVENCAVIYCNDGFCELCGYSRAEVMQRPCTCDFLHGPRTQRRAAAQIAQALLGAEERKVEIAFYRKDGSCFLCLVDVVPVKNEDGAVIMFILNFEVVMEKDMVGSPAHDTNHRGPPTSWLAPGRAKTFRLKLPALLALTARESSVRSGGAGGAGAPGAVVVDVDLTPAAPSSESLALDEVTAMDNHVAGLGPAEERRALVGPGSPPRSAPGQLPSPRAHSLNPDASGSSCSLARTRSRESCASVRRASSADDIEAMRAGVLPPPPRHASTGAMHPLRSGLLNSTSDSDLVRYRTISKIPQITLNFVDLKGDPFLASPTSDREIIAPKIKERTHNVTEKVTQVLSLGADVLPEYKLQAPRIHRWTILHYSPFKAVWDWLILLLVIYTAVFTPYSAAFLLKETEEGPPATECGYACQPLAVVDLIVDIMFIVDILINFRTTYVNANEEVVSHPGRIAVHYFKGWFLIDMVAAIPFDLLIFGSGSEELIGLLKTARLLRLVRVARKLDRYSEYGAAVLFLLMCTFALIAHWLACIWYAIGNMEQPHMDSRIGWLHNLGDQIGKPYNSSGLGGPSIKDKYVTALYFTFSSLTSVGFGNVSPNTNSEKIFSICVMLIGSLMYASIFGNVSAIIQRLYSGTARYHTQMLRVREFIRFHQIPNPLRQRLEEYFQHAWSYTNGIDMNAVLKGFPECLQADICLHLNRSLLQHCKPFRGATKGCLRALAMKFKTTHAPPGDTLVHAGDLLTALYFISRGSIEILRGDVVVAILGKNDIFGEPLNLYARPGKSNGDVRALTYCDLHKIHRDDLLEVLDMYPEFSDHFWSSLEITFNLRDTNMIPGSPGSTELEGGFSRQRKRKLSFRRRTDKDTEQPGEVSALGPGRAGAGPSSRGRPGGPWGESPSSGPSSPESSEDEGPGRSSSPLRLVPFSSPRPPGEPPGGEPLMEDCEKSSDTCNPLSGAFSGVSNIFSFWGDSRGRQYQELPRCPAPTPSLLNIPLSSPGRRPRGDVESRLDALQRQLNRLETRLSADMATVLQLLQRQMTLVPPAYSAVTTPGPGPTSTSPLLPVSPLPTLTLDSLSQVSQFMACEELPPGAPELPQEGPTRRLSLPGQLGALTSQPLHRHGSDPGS
Histamine H2 receptor (Homo sapiens), sequence (P25021 whole entry): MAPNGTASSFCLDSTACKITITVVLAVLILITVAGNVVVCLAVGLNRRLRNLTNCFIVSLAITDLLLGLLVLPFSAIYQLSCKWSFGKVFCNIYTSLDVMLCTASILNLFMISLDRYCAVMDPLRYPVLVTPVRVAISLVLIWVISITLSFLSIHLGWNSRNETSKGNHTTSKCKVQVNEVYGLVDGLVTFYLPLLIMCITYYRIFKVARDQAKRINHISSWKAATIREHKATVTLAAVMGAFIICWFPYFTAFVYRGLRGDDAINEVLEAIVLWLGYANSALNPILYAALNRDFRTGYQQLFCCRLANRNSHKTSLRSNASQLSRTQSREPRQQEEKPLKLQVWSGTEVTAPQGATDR

On to `CC(=O)Nc1cccc(CN2CCC(NC(=O)c3cc(=O)c4ccc(F)cc4o3)CC2)c1`, for which the IC50 (usually the point on the concentration scale where inhibition reaches its midpoint) in data set [1] is 47 nM; in data set [2], 551 nM.
Taken in the same sequence, the figures for `O=C(NC1CCN(Cc2ccc3cc[nH]c3c2)CC1)c1cc(=O)c2ccc(F)cc2o1` were 5 nM and 66 nM.
For `O=C(NC1CCN(Cc2ccc3ncoc3c2)CC1)c1cc(=O)c2ccc(F)cc2o1` the same measures were 10 nM and 106 nM.
As for `O=C(NC1CCN(Cc2ccc3ccc(=O)oc3c2)CC1)c1cc(=O)c2ccc(F)cc2o1`, the inhibition (in general, the change of the read-out against control, counted positive when it falls) was 16% in [3]; 15% in data set [4]; 25% in [5]; 16% in data set [6]; 7% in data set [7]; 45% in data set [8]. For the same molecule, the inhibition in data set [9] is 21%; in data set [10], 5%; in data set [11], -10%; in data set [12] it was 11%; in [13] it was 36%; in data set [14] it was 43%. The inhibition in [15] turned out to be 67%; in data set [16] it was 37%; in data set [17], 13%; in data set [18], 17%; in data set [19] it was 72%; in data set [20] it was 28%. In addition, the IC50 was 1 nM in data set [1] and 46 nM in data set [2]. The inhibition at 10 µM at L-type calcium channel was determined as 10%.
As for `O=C1COc2cc(CN3CCC(NC(=O)c4cc(=O)c5ccc(F)cc5o4)CC3)ccc2N1`, the figures for the concentration for half-maximal inhibition (IC50) in [1] and in data set [2] were 166 nM and 2410 nM, respectively.
Taken in the same sequence, the figures for `O=C(NC1CCN(Cc2ccc3oc(=O)[nH]c3c2)CC1)c1cc(=O)c2ccc(F)cc2o1` were 43 nM and 569 nM.
In the case of `O=C(NC1CCN(Cc2ccc3c(c2)OCO3)CC1)c1cc(=O)c2ccc(F)cc2o1`, the inhibition in data set [3] is 21%; in [4], 42%; in data set [5], 48%; in data set [6], 55%; in data set [7], 43%; in data set [8] it was 48%. Also, the inhibition was 16% in [9]; -6% in data set [10]; 17% in data set [11]; 8% in [12]; 65% in data set [13]; 66% in [14]. Further, the inhibition is 26% in data set [15], 104% in data set [16], 32% in data set [17] and 18% in [20]. The molecule further yielded a half-inhibitory concentration (IC50) against Cytochrome P450 3A4 of 23500 nM. In addition, the inhibition at 10 µM on L-type calcium channel was 31%.
On to `Cn1c(=O)ccc2ccc(CN3CCC(NC(=O)c4cc(=O)c5ccc(F)cc5o4)CC3)cc21`, for which the IC50 came out at 3 nM in data set [1], 44 nM in data set [2] and 47400 nM in data set [21]. For the same molecule, the selectivity ratio at hERG versus MCH receptor was determined as 1030.
In the case of `CC(=O)Nc1ccc(CN2CCC(NC(=O)c3cc(=O)c4ccc(F)cc4o3)CC2)cc1`, the IC50 in data set [2] was more than 10000 nM.
`CCc1nc2ccc(CN3CCC(NC(=O)c4cc(=O)c5ccc(F)cc5o4)CC3)cc2o1`: the half-inhibitory concentration (IC50) was 1270 nM in data set [1], more than 10000 nM in [2] and 26700 nM in [21]. Besides, at hERG versus MCH receptor, the selectivity ratio was 2.

The record behind these values is ChEMBL document CHEMBL1137588, “An evaluation of 3,4-methylenedioxy phenyl replacements in the aminopiperidine chromone class of MCHr1 antagonists” (Bioorg Med Chem Lett, 2007).
